Screening results (PubChem)
KCNK3 block: human KCNK3 channel inhibition, primary screen; B-score at 10 µM; O14649; CHO-KCNK3 thallium flux, FluxOR fluorescence; hits give low values; actives 0.84% (n = 340,000);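 active means B-score under library mean minus 4 SD, starting fluorescence ratio at most library mean plus 5 SD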;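 further: more negative B-score means stronger inhibition of thallium flux through KCNK3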
Target sequence (O14649 whole entry, looked up): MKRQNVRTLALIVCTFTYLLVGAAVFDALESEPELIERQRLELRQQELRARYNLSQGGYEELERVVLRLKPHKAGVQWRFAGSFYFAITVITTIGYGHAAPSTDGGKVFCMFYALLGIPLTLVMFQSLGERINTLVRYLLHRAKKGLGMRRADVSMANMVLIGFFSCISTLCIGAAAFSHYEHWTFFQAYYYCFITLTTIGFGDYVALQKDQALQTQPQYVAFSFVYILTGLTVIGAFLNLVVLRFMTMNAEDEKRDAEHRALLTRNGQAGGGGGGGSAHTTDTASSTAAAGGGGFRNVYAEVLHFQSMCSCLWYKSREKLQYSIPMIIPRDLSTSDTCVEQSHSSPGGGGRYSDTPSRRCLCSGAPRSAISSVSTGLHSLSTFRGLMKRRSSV
hERG rescue: compounds protecting human hERG from proarrhythmic drug block; CHO-hERG, FluxOR thallium flux, dofetilide IC70 present; activation (rescue from dofetilide block), less the hit threshold, % at 10 µM; actives 0.51% (n = 310,000);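 active means activation above the mean of controls blocked by dofetilide plus 5 SD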;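 further: thallium influx through hERG after potassium depolarization seen as dye fluorescence rise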
KCNQ1 pot: human KCNQ1 channel potentiation or activation. CHO-K1 KCNQ1, thallium flux FluxOR fluorescence; hits give high values. B-score at 10 µM. actives 0.35% (n = 310,000);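 active means fluorescence ratio B-score, a plate-corrected score, at least three library SD, with initial intensity B-score within 5 SD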
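Assay system: CHO-K1 cells stably expressing KCNQ1. Medium: assay buffer for compound exposure, DMSO matched across wells. Timing: 37 °C overnight plating, 90-min dark dye load, 20-min compound pretreatment. Signal: kinetic FluxOR fluorescence, 10 s baseline plus 110 s post-stimulus.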
KCNQ1 inh: inhibitors of human KCNQ1 potassium channel | CHO-K1 KCNQ1, FluxOR thallium flux fluorescence; hits give high values | B-score at 10 µM | actives 1.3% (n = 310,000) | AID 2642;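 active means compounds whose thallium flux B-score, printed positive for inhibition, exceeds three library SD while starting fluorescence stays within three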;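 further: channel opened by potassium depolarization with thallium stimulus after 20 min compound exposure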
Kir21 inh: blocks the mouse Kir2.1 inward-rectifier potassium channel. HEK293-Kir2.1, FluxOR thallium flux fluorescence; hits give low values. B-score at 10 µM. actives 0.85% (n = 310,000);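 active means fluorescence ratio B-score at or below minus 3 SD of library scores, with starting-brightness B-score within 2 SD, cut at about -4.2 in these data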;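 further: channel flux triggered by added potassium and thallium sulfate stimulus; B-score of peak minus minimum fluorescence over baseline after thallium stimulus; more negative B-score means stronger Kir2.1 block with less thallium influx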
KCNK9 block: human KCNK9 channel inhibition | actives 1.2% (n = 310,000) | HEK293 KCNK9, FluxOR thallium flux fluorescence; hits give low values | B-score at 10 µM;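 active means ratio B-score over 3 SD below the library mean, with starting fluorescence within 5 SD of its mean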;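 further: negative B-score means less thallium flux so channel inhibition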
Target sequence (Q9NPC2 whole entry, looked up): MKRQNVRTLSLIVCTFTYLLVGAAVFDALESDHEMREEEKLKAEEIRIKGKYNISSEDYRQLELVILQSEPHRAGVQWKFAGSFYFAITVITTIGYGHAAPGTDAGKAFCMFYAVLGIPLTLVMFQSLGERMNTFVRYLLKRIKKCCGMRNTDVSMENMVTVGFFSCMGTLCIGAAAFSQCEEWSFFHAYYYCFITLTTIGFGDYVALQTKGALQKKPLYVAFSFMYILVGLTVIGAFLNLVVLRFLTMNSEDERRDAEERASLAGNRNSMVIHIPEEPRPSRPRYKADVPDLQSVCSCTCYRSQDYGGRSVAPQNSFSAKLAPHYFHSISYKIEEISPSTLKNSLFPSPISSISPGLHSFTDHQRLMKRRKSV
KCNQ1 inh valid: confirmation of human KCNQ1 potassium channel inhibitors | actives 93% (n = 1,600) | inhibition, % at 10 µM | KCNQ1 cell line, FluxOR thallium flux fluorescence | shares compounds with KCNQ1 inh | AID 588353;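 active means primary screen active, with duplicate mean exceeding buffer control mean plus 3 SD of buffer wells, cut at about 28% in these data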
CHO Tl flux: activity in parental CHO cells lacking KCNQ1 | shares compounds with KCNQ1 inh | parental CHO-K1, FluxOR thallium flux fluorescence ratio; hits give low values; zero means no signal rise above baseline | fluorescence ratio (Tl flux) at 10 µM | actives 21% (n = 1,600) | AID 588366;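 active means mean of duplicate thallium-flux fluorescence ratios in parental host cells more than 5 SD below the buffer control mean, cut at about 0.38 in these data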;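 further: ratio is peak minus minimum fluorescence divided by baseline fluorescence; actives read low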
KCNQ1 ephys val: blocks human KCNQ1 current in automated patch clamp; KCNQ1-CHO cells; shares compounds with KCNQ1 inh; actives 20% (n = 490); calls only at 10 µM; AID 624120;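 active means KCNQ1 current drop exceeding 3 SD of negative control wells, seen in both duplicate runs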;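 further: steady state current during a 2 s step from -80 to +40 mV; negative values mean current inhibition and positive values mean potentiation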
KCNQ2 spec: selectivity of KCNQ1 inhibitors: inhibition of rat KCNQ2 channel; actives 71% (n = 1,600); KCNQ2 cells, FluxOR thallium flux fluorescence; inhibition, % at 10 µM; shares compounds with KCNQ1 inh; AID 651746;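 active means mean percent inhibition of the KCNQ2 thallium signal more than 5 SD above the buffer-only control wells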;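 further: KCNQ2 expressed in CHO cells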
KCNQ1-KCNE1 inh: human KCNQ1/KCNE1 inhibition in KCNQ1 specificity screen; shares compounds with KCNQ1 inh; KCNQ1/KCNE1 cells, FluxOR thallium flux fluorescence; inhibition, % at 10 µM; actives 77% (n = 1,600); AID 652147;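 active means mean percent inhibition of duplicate wells above the buffer-only control mean plus 3 SD of those controls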
Of the large screens only hits and unclear results are named; the others gave an inactive call (follow-up assays come after a bar, where shown). Hits are enriched below; roughly 3.7% of the tested compounds scored in any of these assays.

O=C(c1cccnc1)C1CCCN(Cc2nc(Cc3ccccc3)no2)C1 (stereo not given)	none
CCOc1ccc2[nH]c3c(NCC(C)C)ncnc3c2c1	KCNQ1 inh 6 | KCNQ1 inh valid 69 | CHO Tl flux inactive | KCNQ2 spec 94% | KCNQ1-KCNE1 inh 70%
CCN1/C(=C\c2ccc3cc(C)ccc3[n+]2CC)Sc2cc(C)c(C)cc21	KCNQ1 inh 17 | KCNQ1 inh valid 170 | CHO Tl flux 0.26 | KCNQ2 spec inactive | KCNQ1-KCNE1 inh inactive
COc1ccc(C)cc1S(=O)(=O)N1CCC(C(=O)N2CCN(C)CC2)CC1	none
Cc1nn(C)c(Nc2ccc(Br)cc2)c1Br	KCNQ1 inh 6 | KCNQ1 inh valid 88 | CHO Tl flux inactive | KCNQ1 ephys val inactive | KCNQ2 spec inactive | KCNQ1-KCNE1 inh 44%
Cn1c(-c2ccc([N+](=O)[O-])cc2)nc2ccccc21	none
CC(C)(C)C1CCC2(CC1)C(C#N)=C(SCC(=O)NC1CCCCC1)NC(=O)C2C#N (stereo not given)	KCNQ1 inh 9 | KCNQ1 inh valid 71.5 | CHO Tl flux inactive | KCNQ2 spec 72.0% | KCNQ1-KCNE1 inh inactive
COCCn1c(C)cc(/C=N/NC(=O)c2cc3ccccc3cc2O)c1C	none (no result: hERG rescue, KCNQ1 pot, KCNQ1 inh, Kir21 inh, KCNK9 block)
O=C(Nc1ccccc1)Nc1ccno1	none
Cn1c2c(c(=O)n(C)c1=O)C(C(F)(F)F)(C(F)(F)F)N=C(c1ccc(Cl)cc1)N2	KCNQ1 inh 7 | KCNQ1 inh valid 62.0 | CHO Tl flux inactive | KCNQ2 spec inactive | KCNQ1-KCNE1 inh inactive
Cc1ccccc1OCCCCn1cnc2ccccc21	KCNQ1 inh 9 | KCNQ1 inh valid 136 | CHO Tl flux inactive | KCNQ1 ephys val inactive | KCNQ2 spec 100% | KCNQ1-KCNE1 inh 59%
COc1ccc(C(=O)CC(=O)C(=O)Nc2ccc(OC)c(Cl)c2)cc1	KCNQ1 inh 15, KCNK9 block -6.68 | KCNQ1 inh valid inactive | CHO Tl flux inactive | KCNQ2 spec inactive | KCNQ1-KCNE1 inh inactive
FC(F)(F)Sc1ccc(NC(=S)NCc2ccccc2)cc1	KCNQ1 inh 7 | KCNQ1 inh valid 78 | CHO Tl flux inactive | KCNQ2 spec inactive | KCNQ1-KCNE1 inh inactive
Cc1ccc(C)c(S(=O)(=O)N2CCN(C(=O)[C@H](Cc3ccccc3)NC(=O)c3ccco3)CC2)c1	none (no result: hERG rescue, KCNQ1 pot, KCNQ1 inh, Kir21 inh, KCNK9 block)
CN(C(=O)CSc1nnnn1-c1ccc(O)cc1)C1CCCCC1	none (no result: hERG rescue, KCNQ1 pot, KCNQ1 inh, Kir21 inh, KCNK9 block)
CCN(CC(=O)Nc1c(F)cccc1F)C(=O)CSc1ccc(F)cc1	none
Oc1ccccc1N=Nc1ccccc1O	KCNQ1 inh 13 | KCNQ1 inh valid 61.5 | CHO Tl flux inactive | KCNQ2 spec inactive | KCNQ1-KCNE1 inh inactive
O=C(Nc1cccc(NC(=O)c2cccc(Cl)c2)c1)c1cccnc1	none
CC1(C)CCN2CCC(C)(C)c3c(O)ccc1c32	KCNQ1 inh 11 | KCNQ1 inh valid 70.0 | CHO Tl flux inactive | KCNQ2 spec 62.3% | KCNQ1-KCNE1 inh 58.0%
O=C(NCc1ccco1)c1cccc(Nc2nc3ccc(Br)cc3[nH]2)c1	KCNQ1 inh 8 | KCNQ1 inh valid 163 | CHO Tl flux 0.33 | KCNQ2 spec 128% | KCNQ1-KCNE1 inh active
COC(=O)/C(=C\C=C\c1ccccc1)NC(=O)c1ccccc1	none
CCOC(=O)c1c(NC(=O)CSc2nnc3ccccn23)sc2c1CCC2	none
Cc1cccc(C)c1OCc1cc(C(=O)N2CCC(c3ccccc3)CC2)no1	KCNQ1 inh 9 | KCNQ1 inh valid 119 | CHO Tl flux inactive | KCNQ1 ephys val inactive | KCNQ2 spec 110% | KCNQ1-KCNE1 inh 168%
c1ccc2c(c1)ncn2CCCCOc1ccc2c(c1)CCC2	KCNQ1 inh 7 | KCNQ1 inh valid 118 | CHO Tl flux inactive | KCNQ1 ephys val inactive | KCNQ2 spec 91% | KCNQ1-KCNE1 inh 82%
Cc1cc(N2CCN(C)CC2)ccc1NC(=O)c1cccc(S(=O)(=O)N2CCc3ccccc3C2)c1	KCNQ1 inh 7 | KCNQ1 inh valid inactive | CHO Tl flux inactive | KCNQ2 spec 66% | KCNQ1-KCNE1 inh inactive
Cc1cc(O)c(C(C)C)cc1NC(=O)c1ccc(Cl)cc1	none
CCCCOc1ccc(Br)cc1CSC(=N)N	KCNQ1 inh 7, Kir21 inh -7.55 | KCNQ1 inh valid 89.5 | CHO Tl flux inactive | KCNQ1 ephys val active | KCNQ2 spec 60.0% | KCNQ1-KCNE1 inh inactive
CCn1c(SCC(=O)Nc2nccs2)nnc1-c1cc2cccc(OC)c2o1	none
N#C/C(=C\c1cn[nH]c1-c1ccc(Cl)cc1)C(=O)NC1CC1	none
COC(=O)C(C)Sc1nnc2n(-c3cccc(C)c3)c(=O)c3c4c(sc3n12)CCCC4 (stereo not given)	KCNQ1 inh 6 | KCNQ1 inh valid 42 | CHO Tl flux inactive | KCNQ2 spec 87% | KCNQ1-KCNE1 inh 52%
COc1cc(NC(=O)c2ccno2)cc(C(=O)Nc2cccc(C(F)(F)F)c2)c1	KCNQ1 inh 9 | KCNQ1 inh valid 110 | CHO Tl flux 0.35 | KCNQ2 spec 100% | KCNQ1-KCNE1 inh 163%
S=C(NCc1ccco1)Nc1ccc(Oc2ccccc2)cc1	KCNQ1 inh 8 | KCNQ1 inh valid 45 | CHO Tl flux inactive | KCNQ2 spec 59% | KCNQ1-KCNE1 inh 66%
CCOC(=O)c1c(NC(=O)c2ccco2)sc2c1CCCC2	none
CN(C)CCCN1C(=O)c2cccc3c(Br)ccc(c23)C1=O	none
CCCCNc1ccc2c3c(cccc13)C(=O)N(CCCC)C2=O	KCNQ1 inh 24 | KCNQ1 inh valid active | CHO Tl flux 0.011 | KCNQ2 spec inactive | KCNQ1-KCNE1 inh inactive
COc1ccc(CCNC(=O)C2CCCN(S(=O)(=O)c3ccc(F)cc3)C2)cc1OC (stereo not given)	none
COc1cc(OC)cc(C(=O)Nc2nc(CC(=O)NCCc3ccccc3)cs2)c1	KCNQ1 inh 15 | KCNQ1 inh valid 48.5 | CHO Tl flux inactive | KCNQ2 spec 111.3% | KCNQ1-KCNE1 inh 103.0%
